Hck Nef HTS: blocks Nef-activated human Hck kinase; P08631; inhibition, % at 20 µM; Recombinant Hck-YEEI plus Nef, Z-Lyte FRET kinase assay; actives 0.68% (n = 220,000);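 active = Hck-Nef kinase inhibition above about 50%, limit read from the data; inactive = inhibition below that limit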
Target sequence (P08631 whole entry, looked up): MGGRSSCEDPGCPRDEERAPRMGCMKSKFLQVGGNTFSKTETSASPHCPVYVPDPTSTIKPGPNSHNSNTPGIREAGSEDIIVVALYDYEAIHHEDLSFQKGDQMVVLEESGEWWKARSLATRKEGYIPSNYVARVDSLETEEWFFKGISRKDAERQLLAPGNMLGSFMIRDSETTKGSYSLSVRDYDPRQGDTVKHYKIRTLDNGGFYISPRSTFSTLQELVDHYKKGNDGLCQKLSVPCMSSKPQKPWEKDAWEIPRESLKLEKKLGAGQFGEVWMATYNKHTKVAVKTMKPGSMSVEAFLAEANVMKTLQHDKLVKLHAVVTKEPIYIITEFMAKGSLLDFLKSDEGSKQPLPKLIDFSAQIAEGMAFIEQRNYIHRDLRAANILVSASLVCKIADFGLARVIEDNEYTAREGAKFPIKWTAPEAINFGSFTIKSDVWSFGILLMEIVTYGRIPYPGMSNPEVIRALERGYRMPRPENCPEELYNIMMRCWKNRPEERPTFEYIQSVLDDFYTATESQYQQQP
RanGTP-Imp inh: disruptors of Ran-importin-beta complex formation – biochemical, FRET, CFP-Ran, YFP-importin-beta, homogeneous, primary screen | cell-free CFP-Ran/YFP-importin-beta FRET ratio | inhibition, % (test concentration not listed) | actives 1.1% (n = 300,000) | AID 2216;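 active = more than half of the replicate wells show a fall in the fluorescence ratio signal beyond about 16%, limit read from the data, passing the limit was not always enough; inconclusive = exactly half of the replicate wells pass the set limit; inactive = fewer than half of replicates pass the limit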
Runt-SMMHC FRET: Runt domain-CBFb-SMMHC interaction inhibition; Q01196+Q13951; Cerulean-Runt/Venus-CBFb-SMMHC FRET ratio 530/480, 1 h; inhibition, % at 20 µM; actives 0.74% (n = 220,000);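 active = mean inhibition across duplicate retests at 20 µM reaching about 50%, limit read from the data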;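 note: inhibitors lower the FRET ratio by blocking Runt binding to CBFb-SMMHC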
Runt-CBFb FRET: Runt domain-CBFb interaction inhibition. Q01196+Q13951. Cerulean-Runt/Venus-CBFb FRET ratio 530/480, 1 h. inhibition, % at 20 µM. actives 0.46% (n = 220,000);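 active = inhibition over about 50% at 20 µM in the single-dose screen, limit read from the data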
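Measured by: fluorescence energy transfer, 422 nm excitation, 530/480 nm emission; Assay system: Cerulean-Runt domain; Medium: Tris pH 7.5 buffer with BSA; Measure: loss of energy transfer signal; Controls: 5 µM unlabeled CBFb as full-inhibition high control; Incubation: protein complex preformed 1 h, compound exposure 1 h, room temperature, dark.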
Tb hexokinase: blocks Trypanosoma brucei hexokinase 1 activity. recombinant TbHK1, G6PDH-coupled NADH A340. actives 0.11% (n = 220,000). inhibition, % at 10 µM. AID 1430;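 active = inhibition of 50% or more in the single-dose primary screen; inactive = inhibition below 50%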
A number is an active result; . = inactive; ? = inconclusive; / = not tested or not shown; + = active, no number; ! = not confirmed by another sample. Only some compounds are listed: those with a hit (about 1.9% of all), similar ones and a draw of the others.

SMILES	Hck Nef HTS	RanGTP-Imp inh	Runt-SMMHC FRET	Runt-CBFb FRET	Tb hexokinase
Cc1nc2ccc(S(=O)(=O)Nc3cccc(-c4nc5cccnc5s4)c3)cc2s1	.	.	.	.	.
Nc1nc(N2CCOCC2)cc(=O)[nH]1	.	20	.	.	.
COc1ccc(CN2CCNC(=O)C2CC(=O)NCCC2=CCCCC2)cc1OC (stereo not drawn)	.	.	.	.	.
CC(C)Cn1nc(NC(=O)c2cccs2)c2cc3ccccc3nc21	.	64	57	.	.
CCN1C(=O)/C(=C2/Sc3ccccc3N2CC)S/C1=N\c1ncn[nH]1	52.5	.	/	/	.
Nc1cccc2c1C(=O)N(CC(=O)NC13CC4CC(CC(C4)C1)C3)C2=O	.	.	93	.	.
O=C(NCCCN1CCCC1=O)C(=O)NCC1OCCN1S(=O)(=O)c1ccc(Cl)cc1 (stereo not drawn)	/	.	/	/	/
Clc1c(-c2ccccc2)nnn1-c1ccccc1	.	.	.	.	.
Cc1nn(C)cc1NC(=O)c1cc2nc(-c3ccco3)cc(C(F)(F)F)n2n1	.	.	.	.	.
CCc1ccc2nc(NC(=O)c3ccc(N4C(=O)CCC4=O)cc3)sc2c1	.	.	.	.	.
CCCc1cc(C(=O)O)c2ccccc2n1	.	.	.	.	.
O=c1cc(CN2CCN(Cc3ccccc3)CC2)c2cc3c(cc2o1)CCC3	.	.	81	.	.
CC(=O)Nc1nc2n(n1)C(c1ccc(Cl)cc1)C=C(C)N2 (stereo not drawn)	.	.	83	.	.
CCCn1c(C)nc2c(c1=O)c1nc3ccccc3nc1n2CCC1=CCCCC1	.	.	64	.	.
CN(C)/C=C/c1c([N+](=O)[O-])c2ccc(O)cc2n1-c1ccccc1	104	.	.	.	.
CC(C)C[C@H](NC(=O)N1CCn2c1nc1ccccc12)C(=O)NCC1CCCO1 (stereo partly drawn)	/	20.7	/	/	/
COCCCn1c(C(=O)NC2CCCCC2C)cc2c(=O)n3cccc(C)c3nc21 (stereo not drawn)	/	.	/	/	/
COC(=O)CC1COc2ccccc2N1C(=O)c1ccc(Cl)cc1 (stereo not drawn)	.	179	.	.	.
CCSc1ccc(-c2nn(-c3ccccc3)cc2/C=C(/C#N)C(=O)NC)cc1	.	/	60	.	.
COc1cccc(OCCn2cc(C(C)=O)c3ccccc32)c1	/	.	/	/	/
Cc1cc(=O)oc2cc(OC(C)C(=O)O)c(Cl)cc12 (stereo not drawn)	.	.	.	.	.
CCN(CC)c1ccc2cc(-c3nc(-c4ccc(OC)cc4)cs3)c(=O)oc2c1	.	/	62	.	.
c1ccc2[nH]c(CN3CCOCC3)nc2c1	.	.	.	.	.
O=C(N/N=C/c1sc(N2CCOCC2)nc1-c1ccccc1)c1ccccc1Cl	.	29.9	.	.	.
COc1cc2nc(N3CCN(C(=O)c4ccco4)CC3)nc(N)c2cc1OC	.	24.6!	.	.	.
SMILES	Hck Nef HTS	RanGTP-Imp inh	Runt-SMMHC FRET	Runt-CBFb FRET	Tb hexokinase
COc1cc(C(=O)N2CCCN(C)CC2)cc(OC)c1C	/	.	/	/	/
COc1ccccc1NC(=O)CSc1nc2n[nH]c(C)c2c(=N)n1-c1ccccc1Cl	.	.	.	.	.
C=CCn1c(=N)c(C(=O)NCCCOC)cc2c(=O)n3cccc(C)c3nc21	199.6	+	61.3	.	.
COc1cc(CNCCc2ccc(S(N)(=O)=O)cc2)ccc1OCC(=O)N1CCCCC1	.	.	.	.	.
COc1ccc(-c2nc3ccccc3[nH]2)cc1	.	.	.	.	.
COC(=O)C1=CNC=C(C(=O)OC)C1c1ccc(C(=O)OC)cc1	.	.	71	.	.
CCN1CCN(Cc2c(O)ccc3c2O/C(=C\c2ccc(C)cc2)C3=O)CC1	.	22	92	.	.
c1ccc(-c2nc(NCCCN3CCOCC3)c3ccccc3n2)cc1	.	.	.	.	.
Cc1cccc2cc(C#N)c(NCCCNS(=O)(=O)c3ccc(Cl)cc3)nc12	.	47.2	74.3	.	.
